Published values of several laboratories.
Protocols differ between the studies behind these lines.

Cc1[nH]c(C)c(S(=O)(=O)Nc2ccc(S(F)(F)(F)(F)F)cc2)c1C(=O)N1CCC(F)(F)C1 gave a half-life of 17.6 min (metabolic stability; rat, liver microsomes).
With CC(C)CC(=O)OC[C@H]1O[C@@](C#N)(c2ccc3c(N)ncnn23)[C@H](O)[C@@H]1O the half-life was 0.761 min (metabolic stability; rat, blood; 5 µM, whole blood).
With CC(C)=CCC[C@](C)(O[C@@H]1O[C@H](CO)[C@@H](O)[C@H](O)[C@H]1O)[C@H]1CC[C@]2(C)[C@@H]1[C@H](O)C[C@@H]1[C@@]3(C)CC[C@H](O)C(C)(C)[C@@H]3CC[C@]12C the AUC(0-t) was 1080 ng·h/mL (mouse, plasma; intravenous, 2 mg/kg).
Cc1c2ccncc2c(C)c2c1[nH]c1ccccc12 gave an IC50 of 10.7 µM (NCI-H187; cell growth or viability, resazurin; 5 days).
O=C(Nc1ccc([N+](=O)[O-])cc1Cl)c1cc(Cl)ccc1O has a CC50 of 8.73 µM (HeLa-ACE2; cell growth or viability, ATP luminescence; 72 h).
For CC(=O)c1c(C)c2cnc(Nc3ccc(C4CCN(CCS(C)(=O)=O)CC4)cn3)nc2n(C2CCCC2)c1=O, the half-life was 866 min (metabolic stability; rat, liver S9).
With COc1cc(C(=O)c2nc(-c3cccc4[nH]ccc34)c[nH]2)cc(OC)c1OC the half-life was greater than 1020 min (chemical stability; PBS; 5 µM, pH 6).
N=C(N)NCCC[C@H](NC(=O)[C@H](Cc1ccccc1)NC(=O)[C@H](CCC(N)=O)NC(=O)OCc1ccccc1)C(=O)c1nccs1 has an AUC(0-inf) of 129 ng·h/mL (female C57BL/6 mouse, plasma; intranasal, 5 mg/kg).
CC[C@H](C)[C@H](NC(=O)[C@H](Cc1ccccc1)NC(=O)[C@H](CCC(=O)O)NC(=O)[C@H](CCCCN)NC(=O)[C@H](C)NC(=O)[C@H](C)NC(=O)[C@H](CCC(N)=O)NC(=O)CNC(=O)[C@H](CCC(=O)O)NC(=O)[C@H](CC(C)C)NC(=O)[C@H](Cc1ccc(O)cc1)NC(=O)[C@H](CO)NC(=O)[C@H](CO)NC(=O)[C@@H](NC(=O)[C@H](CC(=O)O)NC(=O)[C@H](CO)NC(=O)[C@@H](NC(=O)[C@H](Cc1ccccc1)NC(=O)[C@@H](NC(=O)CNC(=O)[C@H](CCC(=O)O)NC(=O)[C@H](C)NC(=O)N(N)Cc1c[nH]cn1)[C@@H](C)O)[C@@H](C)O)C(C)C)C(=O)N[C@@H](C)C(=O)N[C@@H](Cc1c[nH]c2ccccc12)C(=O)N[C@@H](CC(C)C)C(=O)N[C@H](C(=O)N[C@@H](CCCNC(=N)N)C(=O)NCC(=O)N[C@@H](CCCNC(=N)N)C(=O)NCC(=O)O)C(C)C gave an AUC(0-inf) of 2400 ng·h/mL (male CD-1 mouse, plasma; intravenous, 1 mg/kg, single dose).
